Sampled rows, rich in hits. Any-hit rate of the full collection: about 1.7%.
EBV gp42 inh: EBV gp42 inhibition. Q1HVG2. Fluorescence polarization binding assay, mP read-out. inhibition, % (tested at 21.74 µM). actives 0.42% (n = 220,000). AID 1085; in the data active = inhibition above about 50%
Target sequence (Q1HVG2 whole entry, looked up): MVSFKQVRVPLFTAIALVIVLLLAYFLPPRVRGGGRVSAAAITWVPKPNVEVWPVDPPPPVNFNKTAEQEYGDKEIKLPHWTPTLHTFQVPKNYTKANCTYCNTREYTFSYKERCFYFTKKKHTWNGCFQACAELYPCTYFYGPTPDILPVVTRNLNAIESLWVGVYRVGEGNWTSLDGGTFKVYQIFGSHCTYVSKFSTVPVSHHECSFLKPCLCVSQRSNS
MEX-5 binding: C. elegans MEX-5 TCR-2 RNA binding activity | Q9XUB2 | MEX-5/FITC-TCR2 RNA binding, fluorescence polarization; active compounds read low | activity score (negative = inhibition of binding), % at 10 µM | actives 0.38% (n = 300,000);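 active = inhibition past about -25% in most replicates, and total fluorescence under double the plate's negative control median, limit read from the data; inconclusive = replicates evenly split on the limit, or fluorescence at least double controls; inactive = too little inhibition in most replicates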;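 note: 0% = DMSO and -100% = 5 µM competing unlabeled TCR2 RNA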
Target sequence (Q9XUB2 whole entry, looked up): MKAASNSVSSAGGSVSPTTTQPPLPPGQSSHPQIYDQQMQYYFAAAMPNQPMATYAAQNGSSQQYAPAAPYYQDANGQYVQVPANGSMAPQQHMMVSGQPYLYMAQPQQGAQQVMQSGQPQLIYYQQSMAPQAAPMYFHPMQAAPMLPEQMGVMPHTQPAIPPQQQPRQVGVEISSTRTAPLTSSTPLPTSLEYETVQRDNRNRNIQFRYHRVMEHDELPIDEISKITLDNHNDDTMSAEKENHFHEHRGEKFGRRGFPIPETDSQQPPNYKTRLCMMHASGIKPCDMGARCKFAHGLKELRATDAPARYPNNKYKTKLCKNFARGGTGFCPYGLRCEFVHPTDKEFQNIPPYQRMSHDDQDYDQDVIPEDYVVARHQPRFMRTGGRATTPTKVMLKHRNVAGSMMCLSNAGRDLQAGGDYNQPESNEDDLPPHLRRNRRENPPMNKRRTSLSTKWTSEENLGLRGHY
NS3 helicase inh: HCV NS3 helicase inhibition; NS3 helicase DNA unwinding, Cy5 molecular beacon fluorescence; inhibition, % at 10.9 µM; actives 0.56% (n = 290,000); AID 1800;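 active = inhibition above the mean of all tested compounds plus 3 SD, set per campaign, cut at about 35% in these data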;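 note: 0% = DMSO wells and 100% = thioflavine S control wells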
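Control set: DMSO versus 110 µM thioflavine S; Material: NS3 helicase fragment of HCV; Measured by: Cy5 fluorescence at 0 and 60 min, beacon hairpin quenching; Read-out basis: percent inhibition from t60/t0 fluorescence ratio; Times: reaction time 60 min, 25 °C; Repeats: single replicate; Compound dosing: single dose, 10.9 µM nominal final, DMSO 0.8% final.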
EBNA-1 inhibitor: blocks EBNA-1 binding to DNA | actives 0.34% (n = 300,000) | AID 1950 | EBNA-1 DNA binding, fluorescence polarization | inhibition, % at 14.8 µM; in the data active = inhibition above about 28%
HCV core dimer: HCV core protein dimerization inhibition; TR-FRET GST/Flag-core106 dimerization, 1536-well; actives 0.33% (n = 300,000); inhibition, % at 5 µM;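 active = inhibition above the mean of all tested compounds plus 3 SD, set per screening campaign, cut at about 45% in these data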
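System: GST-tagged and Flag-tagged HCV core protein residues 1-106 / Input: core106 proteins, GST 13.5 nM and Flag 17 nM / Buffer or medium: KF-containing HEPES buffer, pH 7.45, DTT, CHAPS, BSA / Probe or stimulus: Eu-anti-GST and XL665-anti-Flag labelled anti-tag antibodies / Schedule: 4 h, 22.5 °C incubation / Technique: TR-FRET 671 and 617 nm emission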
ZTA counter: counter-screen for EBNA-1 inhibitors: inhibitors of Epstein-Barr virus ZTA. P03206. ZTA-DNA binding, fluorescence polarization. inhibition, % at 11 µM. actives 0.15% (n = 320,000). AID 2234; in the data active = inhibition above about 33%
The depositor's hits bear a star; ? = inconclusive; . = not tested or not shown; + = active, no number.

SMILES | EBV gp42 inh | MEX-5 binding | NS3 helicase inh | EBNA-1 inhibitor | HCV core dimer | ZTA counter
O=C1NC(=S)/C(=C\c2ccc(-c3ccccc3Cl)o2)S1 | 60* | -42* | 34 | 5 | 5 | 17
Cc1occc1C(=O)N/N=C/C1=C(N2CCOCC2)C(=C\c2ccc(Cl)cc2Cl)/CC1 | -17 | -54* | 9 | -6 | 1 | -8
O=C(O)C1Nc2ccc(OC(F)(F)F)cc2C2C=CCC12 (stereo unspecified) | . | -17 | . | 3 | 0 | 3
O=C(CSc1nnc(-c2ccco2)o1)c1ccc[nH]1 | -7 | -1 | 19 | 3 | 63* | 7
O=c1cc2c(=O)oc3cc(O)c(O)oc3c2c(O)c1O | -12 | -84* | 15 | . | . | .
COc1ccc(/C=c2\sc3nc(-c4ccccc4OC)nn3c2=O)c(OC)c1 | 16 | -33* | 14 | -12 | -3 | -18
CCCCCC(=O)Nc1ccc(S(=O)(=O)NC2=NCCCCC2)cc1 | . | . | . | . | . | -1
Cc1cc(OCC(=O)Nc2ccc(CN3CCOCC3)cc2)c2c(C)c(C)c(=O)oc2c1 | . | -1 | -47 | 15 | 7 | 14
Cc1ccnc(NS(=O)(=O)c2ccc(NC(=O)c3cc(-c4ccccc4)nc4ccccc34)cc2)n1 | 2 | -1 | 5 | 7 | 15 | 7
Cc1cccc(C)c1OCC(O)Cn1ccnc1C (stereo unspecified) | 84* | 0 | . | -5 | 3 | 0
O=[N+]([O-])c1ccc(S(=O)(=O)N2CCN(c3ccc(N4CCOCC4)nn3)CC2)cc1 | . | 0 | . | 4 | 1 | 4
CCC(C)[C@H](N)C(=O)NC[C@H]1CC[C@H](C(=O)N[C@@H](Cc2ccccc2)C(=O)O)CC1 (stereo partly specified) | . | -1 | -10 | . | . | .
CCc1ccc2nc3sc(C(=O)N4CCc5ccccc54)c(N)c3cc2c1 | 159* | 1 | 19 | -8 | 17 | -1
CCC(=O)NC1=C(Cl)C(=O)C(NC(=O)CC)=C(Cl)C1=O | -16 | . | 11 | . | . | .
CC(C)(C)c1ccc(C(=O)Nc2cccc3c(=O)[nH][nH]c(=O)c23)cc1 | 93* | -1 | 3 | 1 | 1 | -12
CC(C)CN(C(=O)CSc1nc2ccccc2o1)c1c(N)n(Cc2ccccc2)c(=O)[nH]c1=O | . | . | . | . | . | 1
COc1ccc(-c2cc(CCCC(=O)NCCc3ccccc3)no2)cc1 | -31 | 1 | -10 | -9 | -5 | 6
Cc1ccc(CNC(=O)C(=O)NCC2CCCN2S(=O)(=O)c2cc(C)ccc2C)cc1 (stereo unspecified) | . | 1 | . | -2 | 2 | 1
O=C(CCCCCNc1nc(=S)[nH]c2ccccc12)NCCc1c[nH]c2ccccc12 | 0 | -2 | 2 | 15 | 6 | 16
Cn1c(N)c(C(=O)COC(=O)c2ccccc2C(=O)c2ccccc2)c(=O)n(C)c1=O | . | . | . | . | . | 3
CCc1ccc(NC(=O)CSc2nc3ccccc3c(=O)n2CCCN2CCC(C)CC2)cc1 | 2 | -1 | -63 | 3 | -6 | -10
CN(Cc1c(C(=O)N/N=C/c2ccc(O)cc2)nnn1-c1nonc1N)c1ccccc1 | . | 2 | 19 | -5 | -6 | -6
C/C(=N\NC(=S)NCCc1ccccc1)c1ccc(C)cc1 | -16 | 1 | -10 | 16 | -1 | -8
Oc1ccc(C2=CSC3=NCCN23)cc1O | . | -30* | 0 | -14 | -4 | -4
CC(=O)Oc1oc(-c2ccccc2)nc1C=Nc1ccc(N(C)C)cc1 | -24 | -33* | 0 | 7 | 2 | 12
SMILES | EBV gp42 inh | MEX-5 binding | NS3 helicase inh | EBNA-1 inhibitor | HCV core dimer | ZTA counter
CCN(CC)CCNC(=O)c1ccc(NC(=O)c2ccccc2-c2ccc(C(F)(F)F)cc2)cc1 | . | -1 | -54 | -5 | -14 | -20
Cc1ccc(C2=NN=C(NC(=O)C(F)(F)F)SC2)cc1 | 2 | . | 0 | . | . | .
COc1ccc(S(=O)(=O)N2CCN(C(=O)C3CC3)CC2)cc1Br | . | . | . | . | . | -6
Cn1c(=O)c2[nH]c(-c3ccccc3Cl)c(O)c2n(C)c1=O | 65* | -13 | -9 | -3 | -8 | -6
Cc1ccc(C(=O)NN2CC(O)=C(c3nc(-c4cccc([N+](=O)[O-])c4)cs3)C2=N)cc1 | -8 | 2 | 3 | 11 | 54* | 14
COc1ccc(C(=O)NCc2ccc3c(c2)OCO3)cc1 | 2 | -5 | 10 | 6 | -5 | 8
CC(C)OCCCNC(=O)c1cccc2c1C(=O)c1ccc(Cl)cc1S2(=O)=O | . | . | . | . | . | 1
Cc1ccc(NC(=O)COc2cccc(Oc3ccccc3)c2)cc1S(=O)(=O)N1CCOCC1 | . | . | . | . | . | 23
COc1ccccc1N1C(=O)C2C(C(=O)c3ccccc3)=NN(c3ccccc3)C2C1=O (stereo unspecified) | 72* | -16 | -15 | 6 | 23 | -10
COC(=O)c1nn(-c2ccc(OC)cc2)c(=O)cc1NN | -1 | 2 | 1 | -3 | 14 | -7
Cc1ccc(-c2cc(C(=O)Nc3ccccc3C)c3ccccc3n2)o1 | -8 | -1 | 1 | 3 | 64* | 6
Cc1nn(-c2ccccc2)c(C)c1C(=O)OC/C(O)=C(\C#N)c1nc2ccccc2[nH]1 | -12 | 0 | -9 | 16 | 67* | 6
Cc1nc(Cl)c2c(n1)NC1=C(O2)C(=O)CCC1 | 136* | ? | 16 | -1 | -9 | -9
CSc1nsc2nc(=O)c(/C=C3\C(C)=Nc4ccc(C)cc43)c(N)n12 | 5 | -11 | 32 | 1 | 5 | 8
Cc1nn(-c2ccccc2)c2c1C(c1ccccc1)C(C#N)=C(N)O2 (stereo unspecified) | 131* | 1 | -2 | 2 | -10 | 7
Nc1nnc(-c2cc3c(ccc4ccccc43)oc2=O)s1 | 66* | . | -10 | . | . | .
C=CCc1cccc2cc(C(=O)Nc3ccc(F)cc3)c(=O)oc12 | -9 | 3 | -1 | 5 | 8 | 2
O=C1N[C@@H](Cc2cn(S(=O)(=O)c3c(F)c(F)c(F)c(F)c3F)c3ccccc23)C(=O)N[C@H]1Cc1ccccc1 | . | -1 | . | 2 | 49* | 9
CC(C)CN(C(=O)COc1ccc([N+](=O)[O-])cc1)c1c(N)n(CC(C)C)c(=O)[nH]c1=O | . | . | . | . | . | 5
N=c1c(C(=O)NCc2ccco2)cc2c(=O)n3ccccc3nc2n1CCc1ccccc1 | 12 | -5 | -5 | 3 | 52* | -14
CC(C)Oc1ccc(-c2nn(-c3ccccc3)cc2/C=c2\sc3ncnn3c2=O)cc1 | 75* | . | -3 | -8 | -1 | -13

Compound activity from PubChem.
